Tests used:
Coagulation factor X = Coagulation factor X (Homo sapiens, UniProt P00742); test: Inhibition of human factor 10a
Method in brief: (§1)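 Ki values were measured against the purified human enzymes.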

Prothrombin = Prothrombin (Homo sapiens, UniProt P00734); test: Inhibition of human thrombin
Trypsin = Trypsin (Homo sapiens, UniProt P07477+P07478+P35030); test: Inhibition of human trypsin; format: protein assay; method in brief: as §1
Plasma = test: Anticoagulant potency in human plasma assessed as concentration required to double prothrombin time; format: functional
[1] = Apparent permeability across Caco-2 cells; format: ADME, cell-based; conditions: human
[2] = Oral bioavailability in dog at 0.2 mg/kg; format: ADME, organism-based, Canis lupus familiaris; conditions: in vivo
Method in brief: (§2)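 Cassette (N-in-1) dosing, with compounds given together at 0.5 mg/kg iv and 0.2 mg/kg po; one animal per route (n = 1). Clearance, steady-state volume of distribution, oral half-life and oral bioavailability (F%) were derived from plasma levels.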

[3] = Clearance in dog at 0.5 mg/kg, iv and 0.2 mg/kg, po; format: ADME, organism-based, Canis lupus familiaris; conditions: in vivo; method in brief: as §2
[4] = Half life in dog at 0.2 mg/kg, po; format: ADME, organism-based, Canis lupus familiaris; parameters: dose 0.2 mg/kg, route oral; conditions: in vivo; method in brief: as §2
[5] = (§3) Volume of distribution at steady state in dog at 0.5 mg/kg, iv and 0.2 mg/kg, po; format: ADME, organism-based, Canis lupus familiaris; conditions: in vivo, read-out: Vdss; method in brief: as §2
Canis familiaris = test: as §3; format: ADME, organism-based, Canis lupus familiaris; conditions: in vivo; method in brief: as §2

Chain of Coagulation factor X (P00742 41-179 limits assumed): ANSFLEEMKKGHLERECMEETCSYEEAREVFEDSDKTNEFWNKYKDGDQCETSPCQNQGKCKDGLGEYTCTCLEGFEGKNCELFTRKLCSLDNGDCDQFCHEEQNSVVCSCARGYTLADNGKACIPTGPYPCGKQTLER
Chain of Coagulation factor X (P00742 235-488 limits assumed): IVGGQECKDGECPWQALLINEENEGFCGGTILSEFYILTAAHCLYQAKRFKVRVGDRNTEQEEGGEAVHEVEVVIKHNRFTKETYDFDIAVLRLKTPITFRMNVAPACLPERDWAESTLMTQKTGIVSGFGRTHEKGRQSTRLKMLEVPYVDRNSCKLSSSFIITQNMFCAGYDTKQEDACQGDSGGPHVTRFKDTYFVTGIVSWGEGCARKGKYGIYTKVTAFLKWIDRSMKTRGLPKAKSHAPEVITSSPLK

| SMILES | Ki (Coagulation factor X) [nM] | Ki (Prothrombin) [nM] | Ki (Trypsin) [nM] | other results |
| --- | --- | --- | --- | --- |
| NC(=O)c1cc(C(=O)N2CCc3cc(N4CCCCCC4=O)ccc32)n(-c2ccc3onc(N)c3c2)n1 | 15 |  |  |  |
| NC(=O)c1cc(C(=O)N2CCc3ccc(N4CCCCCC4=O)cc32)n(-c2ccc3onc(N)c3c2)n1 | 1100 |  |  |  |
| CN(C)Cc1ccccc1-c1ccc2c(c1)CCN2C(=O)c1cc(C(F)(F)F)nn1-c1ccc2onc(N)c2c1 | 19 | 19200 |  |  |
| CC(=O)N(C)Cc1nccn1-c1ccc2c(c1)CCN2C(=O)c1cc(C(N)=O)nn1-c1ccc2onc(N)c2c1 | 4.8 |  |  |  |
| CN(C)CC(=O)N(C)c1ccc2c(c1)CCN2C(=O)c1cc(C(N)=O)nn1-c1ccc2onc(N)c2c1 | 6.8 |  |  |  |
| CN(C)Cc1nccn1-c1ccc2c(c1)CCN2C(=O)c1cc(C(N)=O)nn1-c1ccc2onc(N)c2c1 | 2.2 |  |  |  |
| CN(C)CC(=O)N(C)c1ccc2c(c1)N(C(=O)c1cc(C(N)=O)nn1-c1ccc3onc(N)c3c1)CC2 | 350 |  |  |  |
| CS(=O)(=O)c1ccccc1-c1ccc(NC(=O)c2cc(C(F)(F)F)nn2-c2ccc3onc(N)c3c2)c(F)c1 |  |  | > 5200 |  |
| CN(C)Cc1nccn1-c1ccc(NC(=O)c2cc(C(F)(F)F)nn2-c2ccc3onc(N)c3c2)c(F)c1 [RAZAXABAN] |  |  |  | clearance [3]: 18.3 mL/min/kg; Vdss (Canis familiaris): 3.4 L/kg |
| NC(=O)c1cc(C(=O)N2CCc3cc(N4CCCCC4=O)ccc32)n(-c2ccc3onc(N)c3c2)n1 | 2.4 |  |  | Papp [1]: 0.1 ×10⁻⁶ cm/s; bioavailability [2]: 6%; clearance [3]: 3.67 mL/min/kg; Activity (Plasma): 3.3 µM; half-life [4]: 1.6 h; Vd [5]: 0.2 L/kg |
| Nc1noc2ccc(-n3nc(C(F)(F)F)cc3C(=O)N3CCc4cc(-c5ccccc5CN5CCCC5)ccc43)cc12 | 4.9 | 15000 | > 40000 | clearance [3]: 123 mL/min/kg; Vd [5]: 20 L/kg |

Continued, in another order:

| Ki (Coagulation factor X) [nM] | Ki (Prothrombin) [nM] | Ki (Trypsin) [nM] | SMILES | other results |
| --- | --- | --- | --- | --- |
| 1400 | > 6300 | > 4200 | CS(=O)(=O)c1ccccc1-c1ccc2c(c1)C(O)CCN2C(=O)c1cc(C(F)(F)F)nn1-c1ccc2onc(N)c2c1 (racemic) |  |
| 500 | > 21000 | > 4200 | CS(=O)(=O)c1ccccc1-c1ccc2c(c1)C(=O)CCN2C(=O)c1cc(C(F)(F)F)nn1-c1ccc2onc(N)c2c1 |  |
| 0.82 | > 20000 |  | CS(=O)(=O)c1ccccc1-c1ccc2c(c1)CCN2C(=O)c1cc(C(N)=O)nn1-c1ccc2onc(N)c2c1 | Activity (Plasma): 41 µM |
| 1 |  | > 20000 | CN(C)Cc1ccccc1-c1ccc2c(c1)CCN2C(=O)c1cc(C(N)=O)nn1-c1ccc2onc(N)c2c1 | Papp [1]: 0.3 ×10⁻⁶ cm/s; Activity (Plasma): 3 µM |
| 2.7 | > 21000 | > 2500 | Nc1noc2ccc(-n3nc(C(F)(F)F)cc3C(=O)N3CCc4cc(-c5ccccc5S(N)(=O)=O)ccc43)cc12 | bioavailability [2]: 66%; clearance [3]: 10.5 mL/min/kg; Activity (Plasma): 28 µM; half-life [4]: 4 h; Vd [5]: 2 L/kg |
| 71 | > 21000 |  | CS(=O)(=O)c1ccccc1-c1ccc2c(c1)OCCN2C(=O)c1cc(C(F)(F)F)nn1-c1ccc2onc(N)c2c1 |  |
| 2000 | > 6300 | > 4200 | CS(=O)(=O)c1ccccc1-c1ccc2c(c1)CCCN2C(=O)c1cc(C(F)(F)F)nn1-c1ccc2onc(N)c2c1 |  |
| 6.9 |  |  | CN(Cc1nccn1-c1ccc2c(c1)CCN2C(=O)c1cc(C(N)=O)nn1-c1ccc2onc(N)c2c1)S(C)(=O)=O |  |
| 3400 | > 6300 | > 4200 | Nc1noc2ccc(-n3nc(C(F)(F)F)cc3C(=O)N3CCCCc4cc(-c5ccccc5S(N)(=O)=O)ccc43)cc12 |  |
| 0.2 |  |  | NC(=O)c1cc(C(=O)N2CCc3cc(-n4ccccc4=O)ccc32)n(-c2ccc3onc(N)c3c2)n1 | Papp [1]: 0.1 ×10⁻⁶ cm/s; Activity (Plasma): 1.9 µM |
| 1.5 | > 21000 | > 2500 | CS(=O)(=O)c1ccccc1-c1ccc2c(c1)CCN2C(=O)c1cc(C(F)(F)F)nn1-c1ccc2onc(N)c2c1 | Activity (Plasma): 26 µM |
| 1400 |  |  | CS(=O)(=O)c1ccccc1-c1ccc2c(c1)N(C(=O)c1cc(C(N)=O)nn1-c1ccc3onc(N)c3c1)CC2 |  |
| 0.63 |  |  | NC(=O)c1cc(C(=O)N2CCc3cc(-c4ccccc4CN4CCCC4)ccc32)n(-c2ccc3onc(N)c3c2)n1 | Papp [1]: 0.7 ×10⁻⁶ cm/s; clearance [3]: 59.5 mL/min/kg; Activity (Plasma): 2.1 µM; Vd [5]: 6.2 L/kg |

Reference: ChEMBL document CHEMBL1140556, “Design, structure-activity relationship, and pharmacokinetic profile of pyrazole-based indoline factor Xa inhibitors” (Bioorg Med Chem Lett, 2007)
